# Published values pooled from the literature.
# Compare with care: the assays were run in different laboratories.
# Target: Activin receptor type-1 (ACVR1, Homo sapiens, UniProt Q04771)
# Residues used in one study (Q04771 21-509): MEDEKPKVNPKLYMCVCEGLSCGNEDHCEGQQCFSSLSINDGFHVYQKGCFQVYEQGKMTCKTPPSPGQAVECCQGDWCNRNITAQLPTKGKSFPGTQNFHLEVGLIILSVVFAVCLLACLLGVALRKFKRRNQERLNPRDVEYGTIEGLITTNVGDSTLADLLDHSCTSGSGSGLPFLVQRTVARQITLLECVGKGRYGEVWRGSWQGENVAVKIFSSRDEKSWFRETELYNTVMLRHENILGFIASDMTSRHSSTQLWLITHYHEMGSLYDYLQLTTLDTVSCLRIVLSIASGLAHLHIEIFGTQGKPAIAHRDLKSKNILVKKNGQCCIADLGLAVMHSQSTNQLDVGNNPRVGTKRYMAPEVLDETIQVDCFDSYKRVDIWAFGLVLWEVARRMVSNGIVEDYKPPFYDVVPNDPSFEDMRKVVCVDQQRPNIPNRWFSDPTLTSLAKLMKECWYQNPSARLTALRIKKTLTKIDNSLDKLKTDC
SMILES,assay,setting,remaining binding
c1cncc(-c2cccc(Nc3nccc(NC4CCCCC4)n3)c2)c1,"binding, competition with immobilised ligand",10 µM,15%
C=CC(=O)N1CCC(C(=O)NCC(=O)N2CCN(c3nc(-c4cnc(N)nc4C(F)F)nc(N4CCOCC4)n3)CC2)CC1,"binding, competition with immobilised ligand",1 µM,100%
COCCOc1nc(-c2ccc(Cl)nc2)nc2c1CN(C(=O)c1ncn3ccccc13)CC2,"cell-free assay, competition with immobilised ligand",0.1 µM,100%
c1cnn2ncc(-c3ccnc(N4CCC45COC5)n3)c2c1,binding,1 µM,64%
C[C@@]1(Cc2ccc(C#N)cc2)C(=O)N(c2cc(Cl)cc(Cl)c2)c2ncc(C(=O)NC3(c4nc(C5CCC5)no4)CC3)n21,"cell-free assay, competition with immobilised ligand",1 µM,89%
O=C(NCCCN1CCOCC1)c1ccc(Nc2ncc(Cl)c(-c3ccc(Cl)s3)n2)cc1,"binding, competition with immobilised ligand",1 µM,78%
O=C(Nc1c[nH]nc1C(=O)NC1CCNCC1)c1cc(F)cc(F)c1,"binding, competition with immobilised ligand",1 µM,100%
O=C(c1ccc(Nc2nccc(-c3cc4ccccc4s3)n2)cc1)N1CCC(N2CCCC2)CC1,"binding, competition with immobilised ligand",1 µM,26%
CN(C)c1nccc(-c2cnc3ncccn23)n1,binding,1 µM,88%
FC(F)(F)Oc1cccc(-c2cnc3ccc(-c4ccncc4)nn23)c1,"cell-free assay, competition with immobilised ligand",5 µM,8.9%
C[C@H]1CCN(c2nccc(-c3cnn4ncccc34)n2)C1,binding,1 µM,100%
O=C1CCc2cc(Nc3cc(OC4CCOCC4)c([N+](=O)[O-])cc3Cl)ccc2N1,"cell-free assay, competition with immobilised ligand",1 µM,100%
CN(C)c1nccc(-c2cnn3ncccc23)n1,binding,1 µM,90%
Cc1cnc(Nc2ccc(C(=O)N3CCC(N4CCCC4)CC3)cc2)nc1-c1cc2ccccc2s1,"binding, competition with immobilised ligand",1 µM,72%
N[C@H]1CCN(c2nccc(-c3cnn4ncccc34)n2)C1,binding,1 µM,85%
O=C(NCCCC1CCCCC1)c1ccc(CNC(=O)c2cnn(-c3ccccc3)c2C(F)(F)F)cc1,"cell-free assay, competition with immobilised ligand",0.1 µM,100%
COc1cnc(Nc2cccc(S(N)(=O)=O)c2)nc1N1CCN(c2ccccc2)CC1,"binding, competition with immobilised ligand",1 µM,100%
Cc1nc(N2CC[C@@H](O)C2)ncc1-c1cc(C(F)(F)F)cc2[nH]ncc12,"cell-free assay, competition with immobilised ligand",1 µM,80%
CN(CCCC(F)(F)F)c1nccc(-c2cnn3ncccc23)n1,binding,1 µM,77%
FC(F)(F)c1ccc2c(c1)nc(-c1cccnc1)n2C1CC1,"cell-free assay, competition with immobilised ligand",1 µM,100%
CNC(=O)[C@@H]1CC[C@@H](n2c(-c3ccc4cnccc4c3)nc3ccc(C(=O)NCc4cccc(C(N)=O)c4)cc32)C1,"binding, competition with immobilised ligand",1 µM,46%
